Reference: ChEMBL document CHEMBL3763095, “Naphtho[1',2':4,5]imidazo[1,2-a]pyridine-5,6-diones: Synthesis, enzymatic reduction and cytotoxic activity” (Bioorg Med Chem Lett, 2016)
Active and inactive are the calls of the source. No cut-off for these calls is given here.

Columns and labels:
[1] = target: NAD(P)H dehydrogenase [quinone] 1 (Homo sapiens) (UniProt P15559); assay: Activity of NQO1 (unknown origin) assessed as O2 uptake at 5 to 15 uM by polarographic analysis in the presence of catalase and 150 to 200 uM NADPH
[2] = target: NAD(P)H dehydrogenase [quinone] 1 (Homo sapiens) (UniProt P15559); assay: Activity of NQO1 (unknown origin) assessed as reduction of cytochrome c at 5 to 15 uM in the presence of superoxide dismutase and 150 to 200 uM of NADPH
Procedure, shortened: (§1)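 NQO1-catalysed quinone reduction coupled to cytochrome c (50 µM) as the terminal single-electron acceptor.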

Escherichia coli = assay: Antibacterial activity against Escherichia coli ATCC 25922 after 16 hrs by two-fold microdillution method; type: functional, organism-based
Salmonella enterica = assay: Antibacterial activity against Salmonella enterica SL 5676 after 16 hrs by two-fold microdillution method; type: functional, organism-based
[3] = target: NAD(P)H dehydrogenase [quinone] 1 (Homo sapiens) (UniProt P15559); assay: Substrate inhibition of NQO1 (unknown origin) by spectrophotometric analysis in the presence of 12.5 to 200 uM NADPH
[4] = target: NAD(P)H dehydrogenase [quinone] 1 (Homo sapiens) (UniProt P15559); assay: Activity of NQO1 (unknown origin) assessed as reduction of cytochrome c at 5 to 15 uM by spectrophotometric analysis relative to NADPH oxidation rate; parameters: scale not given: the % may be the effect or the level left; procedure, shortened: as §1

NAD(P)H dehydrogenase [quinone] 1 (Homo sapiens), sequence (P15559 whole entry): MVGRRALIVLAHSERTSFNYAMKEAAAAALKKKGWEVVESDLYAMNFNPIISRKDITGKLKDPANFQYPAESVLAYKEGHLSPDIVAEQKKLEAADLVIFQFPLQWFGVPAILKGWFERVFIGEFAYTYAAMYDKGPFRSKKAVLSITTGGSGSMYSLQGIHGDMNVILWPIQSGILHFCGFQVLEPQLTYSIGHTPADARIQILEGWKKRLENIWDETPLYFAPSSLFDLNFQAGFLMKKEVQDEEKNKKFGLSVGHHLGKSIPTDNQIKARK

SMILES | Activity [1] | Activity [2] | Activity (Escherichia coli) | Activity (Salmonella enterica) | inhibition [3] | Activity [4]
O=C1C(=O)c2c(nc3ccccn23)-c2ccccc21 | inactive | inactive | inactive | inactive | Active | 180%
Cc1ccn2c3c(nc2c1)-c1ccccc1C(=O)C3=O | inactive | inactive | inactive | inactive | – | 180%
O=C1C(=O)c2c(nc3ccccn23)-c2ccc([N+](=O)[O-])cc21 | inactive | inactive | inactive | inactive | – | 180%
O=C1C(=O)c2c(nc3ccc(F)cn23)-c2ccccc21 | inactive | inactive | inactive | inactive | – | 180%
Cc1ccc2nc3c(n2c1)C(=O)C(=O)c1ccccc1-3 | inactive | inactive | inactive | inactive | – | 180%
O=C1C(=O)c2c(nc3ccc(C(F)(F)F)cn23)-c2ccccc21 | inactive | inactive | inactive | inactive | – | 180%
Cc1cccn2c3c(nc12)-c1ccccc1C(=O)C3=O | inactive | inactive | inactive | inactive | – | 180%
O=C1C(=O)c2c(nc3ncccn23)-c2ccccc21 | inactive | inactive | inactive | inactive | – | 180%
O=C1C(=O)c2c(nc3ccc4ccccc4n23)-c2ccccc21 | inactive | inactive | inactive | inactive | – | 180%
O=C1C(=O)c2c(nc3ccc([N+](=O)[O-])cn23)-c2ccccc21 | inactive | inactive | inactive | inactive | – | 180%
COc1ccc2nc3c(n2c1)C(=O)C(=O)c1ccccc1-3 | inactive | inactive | inactive | inactive | Active | 180%
O=C1C(=O)c2c(nc3ccc(Cl)cn23)-c2ccccc21 | inactive | inactive | inactive | inactive | – | 180%
O=C1C(=O)c2c(nc3ccc(Br)cn23)-c2ccccc21 | inactive | inactive | inactive | inactive | – | 180%
